Data: ChEMBL document CHEMBL5653630, “Activation of the p53-MDM4 regulatory axis defines the anti-tumour response to PRMT5 inhibition through its role in regulating cellular splicing” (Sci Rep, 2018)
The source made the active and inactive calls. No cut-off for these calls is given here.

What was measured:
[1] = tested on: MDA-MB-468; test: Induction of cell cycle arrest in human MDA-MB-468 cells assessed as decrease in 2n cell population measured upto 5000 nM measured for 2 to 7 days by propidium iodide staining based flow cytometric analysis; format: functional; details: time 2-7 day
[2] = tested on: Z-138; test: Antitumor activity against human Z138 cells xenografted in mouse at 25 to 50 mg/kg, po qd measured at 14 to 21 days; format: functional, organism-based; details: dose lower […], dose upper 50.0 mg/kg, time 14-21 day
[3] = tested on: MDA-MB-468; test: Induction of cell cycle arrest in human MDA-MB-468 cells assessed as increase in 4n cell population measured upto 5000 nM measured for 7 to 10 days by propidium iodide staining based flow cytometric analysis; format: functional; details: time 7-10 day
[4] = tested on: A204; test: Antiproliferative activity against human A204 cells assessed as cell growth inhibition incubated for 10 days; format: functional; details: A204, 240 h, time 10 day
In short: (§1)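 Cells kept in RPMI-1640 with 10% FBS, 2 mM L-alanyl-L-glutamine and 1 mM Na pyruvate (or a special medium) at 37°C, 5% CO2. Compound added 24 h after seeding, 10 concentrations in 3.16-fold dilution, 0.1% DMSO final. Medium replaced and cells re-dosed at 168 h; 240 h incubation. Nuclei fixed, dye-stained and imaged. gIC50 = growth midway between untreated and time-zero cell counts, from a 4-parameter fit.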

[5] = tested on: CGTH-W-1; test: Antiproliferative activity against human CGTH-W-1 cells assessed as cell growth inhibition incubated for 10 days; format: functional; details: CGTH-W-1, 240 h, time 10 day; in short: as §1
[6] = tested on: COLO 320; test: Antiproliferative activity against human COLO 320 cells assessed as cell growth inhibition incubated for 10 days; format: functional; details: COLO 320, 240 h, time 10 day; in short: as §1
[7] = tested on: KLE; test: Antiproliferative activity against human KLE cells assessed as cell growth inhibition incubated for 10 days; format: functional; details: 240 h, time 10 day
In short: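 Cells grown in RPMI-1640 with 10% FBS, 2 mM L-alanyl-L-glutamine and 1 mM Na pyruvate (or special medium) at 37°C, 5% CO2. Compound was added 24 h after seeding, with a parallel time-zero plate. Medium was replaced and the compound re-dosed at 168 h. Dosing used 10 concentrations (3.16-fold dilutions, 0.1% DMSO) over a 240 h incubation. Nuclei were stained and imaged. gIC50 is growth midway between untreated and time-zero, from a 4-parameter fit.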

[8] = tested on: DB; test: Antiproliferative activity against human DB cells assessed as cell growth inhibition incubated for 10 days; format: functional; details: 240 h, time 10 day
In short: (§2)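 Outsourced panel run in 384-well plates. Cells were grown in RPMI-1640/10% FBS or a special medium at 37°C, 5% CO2. Compound was added 24 h after seeding as a 10-point, 3.16-fold series in 0.1% DMSO. Medium was refreshed and cells re-dosed at 168 h, with a time-zero plate kept. At 240 h cells were fixed, nuclei stained and imaged. gIC50 is growth midway between untreated and time zero, from a 4-parameter fit.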

[9] = tested on: A 172; test: Antiproliferative activity against human A-172 cells assessed as cell growth inhibition incubated for 6 days by celltiter-glo assay; format: functional; details: A 172, 144 h, time 6 day
[10] = tested on: ACHN; test: Antiproliferative activity against human ACHN cells assessed as cell growth inhibition incubated for 10 days; format: functional; details: 240 h, time 10 day; in short: as §1
[11] = tested on: COLO 201; test: Antiproliferative activity against human COLO201 cells assessed as cell growth inhibition incubated for 10 days; format: functional; details: COLO 201, 240 h, time 10 day; in short: as §1
[12] = tested on: 769-P; test: Antiproliferative activity against human 769-P cells assessed as cell growth inhibition incubated for 10 days; format: functional; details: 240 h, time 10 day; in short: as §1
[13] = tested on: Hs 695T; test: Antiproliferative activity against human Hs 695T cells assessed as cell growth inhibition incubated for 10 days; format: functional; details: 240 h, time 10 day
In short: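 Eurofins panel, 384-well. Cells kept in RPMI-1640 with 10% FBS, 2 mM L-alanyl-L-glutamine and 1 mM Na pyruvate, or in a special medium, at 37°C under 5% CO2. Compound added 24 h after seeding as 10 concentrations in 3.16-fold steps, 0.1% DMSO final. Medium replaced and compound re-dosed at 168 h. After 240 h, cells fixed and nuclei stained for imaging. gIC50 = growth midway between untreated cells and time-zero count.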

[14] = Antiproliferative activity against human SW579 cells assessed as cell growth inhibition incubated for 10 days; format: functional; details: SW579, 240 h, time 10 day
[15] = tested on: SNU-423; test: Antiproliferative activity against human SNU-423 cells assessed as cell growth inhibition incubated for 10 days; format: functional; details: SNU-423, 240 h, time 10 day
[16] = tested on: HOS; test: Antiproliferative activity against human HOS cells assessed as cell growth inhibition incubated for 10 days; format: functional; details: 240 h, time 10 day; in short: as §2
[17] = tested on: Calu-1; test: Antiproliferative activity against human Calu-1 cells assessed as cell growth inhibition incubated for 10 days; format: functional; details: Calu-1, 240 h, time 10 day; in short: as §2
[18] = target: Protein arginine N-methyltransferase 5 (Homo sapiens) (UniProt O14744); test: Inhibition of PRMT5 in human Z138 cells expressing full length MDM4 assessed as induction of p21 at 1 uM incubated for 4 days by Western blot analysis; format: cell-based; details: time 4.0 day
[19] = tested on: U2OS; test: Antiproliferative activity against human U2OS cells assessed as cell growth inhibition incubated for 10 days; format: functional; details: 240 h, time 10 day
[20] = tested on: NCI-H295R; test: Antiproliferative activity against human NCI-H295R cells assessed as cell growth inhibition incubated for 10 days; format: functional; details: 240 h, time 10 day
[21] = tested on: CCF-STTG1; test: Antiproliferative activity against human CCF-STTG1 cells assessed as cell growth inhibition incubated for 10 days; format: functional; details: CCF-STTG1, 240 h, time 10 day; in short: as §1
[22] = tested on: Calu-6; test: Antiproliferative activity against human Calu-6 cells assessed as cell growth inhibition incubated for 10 days; format: functional; details: Calu-6, 240 h, time 10 day; in short: as §2
[23] = Antiproliferative activity against human SKO-007 cells assessed as cell growth inhibition incubated for 10 days; format: functional; details: SKO-007, 240 h, time 10 day
[24] = tested on: BeWo; test: Antiproliferative activity against human BeWo cells assessed as cell growth inhibition incubated for 10 days; format: functional; details: 240 h, time 10 day; in short: as §1
[25] = tested on: Y79; test: Antiproliferative activity against human Y79 cells assessed as cell growth inhibition incubated for 10 days; format: functional; details: Y79, 240 h, time 10 day
[26] = tested on: DOHH-2; test: Antiproliferative activity against human DOHH-2 cells assessed as cell growth inhibition incubated for 10 days; format: functional; details: DOHH-2, 240 h, time 10 day; in short: as §2
[27] = tested on: Caov-3 cell line; test: Antiproliferative activity against human Caov-3 cell line assessed as cell growth inhibition incubated for 10 days; format: functional; details: Caov-3, 240 h, time 10 day; in short: as §2
[28] = tested on: U-87 MG; test: Antiproliferative activity against human U-87 MG cells assessed as cell growth inhibition incubated for 10 days; format: functional, U-87MG ATCC; details: 240 h, time 10 day
[29] = tested on: AN3-CA; test: Antiproliferative activity against human AN3-CA cells assessed as cell growth inhibition incubated for 10 days; format: functional; details: 240 h, time 10 day; in short: as §1
[30] = tested on: RPMI-8226; test: Antiproliferative activity against human RPMI-8226 cells assessed as cell growth inhibition incubated for 10 days; format: functional; details: RPMI-8226, 240 h, time 10 day
[31] = Antiproliferative activity against human TE 381.T cells assessed as cell growth inhibition incubated for 10 days; format: functional; details: 240 h, time 10 day
[32] = tested on: YAPC; test: Antiproliferative activity against human YAPC cells assessed as cell growth inhibition incubated for 10 days; format: functional; details: 240 h, time 10 day
[33] = tested on: SK-UT-1; test: Antiproliferative activity against human SK-UT-1 cells assessed as cell growth inhibition incubated for 10 days; format: functional; details: SK-UT-1, 240 h, time 10 day

Chain of Protein arginine N-methyltransferase 5 (Homo sapiens) (O14744 whole entry): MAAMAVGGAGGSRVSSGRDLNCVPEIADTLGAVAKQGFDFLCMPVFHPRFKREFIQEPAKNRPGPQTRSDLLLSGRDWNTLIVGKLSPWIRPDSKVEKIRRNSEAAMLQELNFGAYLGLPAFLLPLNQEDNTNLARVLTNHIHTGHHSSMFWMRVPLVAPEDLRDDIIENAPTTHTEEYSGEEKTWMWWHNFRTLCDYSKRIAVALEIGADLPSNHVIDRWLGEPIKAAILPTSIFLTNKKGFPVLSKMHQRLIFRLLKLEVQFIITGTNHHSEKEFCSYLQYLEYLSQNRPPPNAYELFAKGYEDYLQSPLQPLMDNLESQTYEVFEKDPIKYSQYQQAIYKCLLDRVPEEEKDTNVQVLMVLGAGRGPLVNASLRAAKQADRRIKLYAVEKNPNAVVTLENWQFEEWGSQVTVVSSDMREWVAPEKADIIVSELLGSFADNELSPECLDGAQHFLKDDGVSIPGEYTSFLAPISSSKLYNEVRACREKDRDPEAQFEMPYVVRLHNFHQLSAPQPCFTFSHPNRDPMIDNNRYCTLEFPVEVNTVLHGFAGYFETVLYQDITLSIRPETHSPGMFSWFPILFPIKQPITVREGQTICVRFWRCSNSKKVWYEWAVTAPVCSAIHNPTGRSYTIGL

For CC(=O)N1CCC(Nc2cc(C(=O)NC[C@H](O)CN3CCc4ccccc4C3)ncn2)CC1 [PEMRAMETOSTAT], the Activity [1] was “inactive”, the Activity [2] was “Active” and the Activity [3] was “Active”.

In the case of O=C(NC[C@H](O)CN1CCc2ccccc2C1)c1ccnc(NC2CCC2)c1, the GI50 [4] is reported as 223 nM, the GI50 [5] is reported as 82.2 nM and the GI50 [6] is reported as 80.3 nM. For the same compound, the GI50 [7] was 10000 nM, the GI50 [8] was 2.51 nM and the GI50 [9] was 590 nM. It also gave a GI50 [10] of 38.6 nM, a GI50 [11] of 49.6 nM and a GI50 [12] of 203 nM. It also gave a GI50 [13] of 602 nM, a GI50 [14] of 83.3 nM and a GI50 [15] of 66 nM. For the same compound, the GI50 [16] was 223 nM, the GI50 [17] was 3050 nM and the inhibition [18] was “inactive”. The GI50 [19] was 485 nM, the GI50 [20] was 10000 nM and the GI50 [21] was 115 nM. It also gave a GI50 [22] of 206 nM, a GI50 [23] of 84.4 nM and a GI50 [24] of 1090 nM. It also gave a GI50 [25] of 113 nM, a GI50 [26] of 157 nM and a GI50 [27] of 298 nM. The GI50 [28] was 67.6 nM, the GI50 [29] was 254 nM and the GI50 [30] was 58.4 nM. The GI50 [31] was 147 nM, the GI50 [32] was 168 nM and the GI50 [33] was 42.1 nM.
